Compound activity deposited in PubChem BioAssay by Sanford-Burnham Center for Chemical Genomics.
Only some compounds are listed: those with a hit (about 1.8% of all), similar ones and a draw of the others.
Hep lipid drop: modulators of hepatic lipid droplet formation | AML12 mouse hepatocytes, oleate lipid droplets, BODIPY imaging | inhibition, % at 6.5 µM | actives 0.4% (n = 240,000);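 active = lipid droplet intensity inhibited by at least 50%, with more than 500 cells counted; inconclusive = wells with under 300 cells, treated as cytotoxic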
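Assay system: AML12 mouse liver cells | Compound: 6.5 µM single-point dosing | Schedule: Overnight exposure | Technique: Fluorescence imaging, 20x objective, two fields per well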
697 NFkB inh: inhibitors of the PMA/ionomycin-induced NF-kB reporter in 697 B cells. 697 B-cell NF-kB luciferase reporter, 16 h. inhibition, % at 4 µM. actives 0.33% (n = 330,000); in the data active = inhibition above about 35%
hiPSC survival: enhancers of human iPSC single-cell survival; hiPSC single-cell survival, ATPlite luminescence; 100% = ROCK inhibitor wells, 0% = DMSO; survival enhancement, % at 20 µM; actives 0.044% (n = 360,000); in the data active = survival enhancement above about 18%;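 note: cells exposed to compounds for 16 hours before the ATP read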
Gli-Sufu antag: blocks Gli-Sufu signaling in a luciferase reporter; Sufu-KO-LIGHT fibroblasts, Gli luciferase reporter luminescence; inhibition, % at 5 µM; actives 0.74% (n = 340,000);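 active = inhibition above about 55%, limit read from the data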
TAG inh: triacylglycerol accumulation inhibition; H9c2 cells, Nile Red lipid (TAG) fluorescence; cells loaded with 200 µM oleic acid; inhibition, % at 12.5 µM; actives 0.66% (n = 230,000);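 active = pattern-corrected inhibition of lipid staining of at least 50% with the nuclear-stain viability signal not falling by more than 50%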
Jurkat NFkB inh: inhibitors of the PMA/ionomycin-induced NF-kB reporter in Jurkat cells | PMA/ionomycin-induced NF-kB luciferase reporter, luminescence | inhibition, % at 4 µM | actives 0.53% (n = 330,000) | AID 435003; in the data active = inhibition above about 50%
Jurkat NFkB conf: inhibitors of the PMA/ionomycin-induced NF-kB reporter in Jurkat cells, retest | Jurkat NF-kB luciferase, 16 h | inhibition, % at 4 µM | shares compounds with Jurkat NFkB inh | actives 27% (n = 2,700) | AID 435020;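 active = inhibition reaching about 45% at 4 µM in either replicate, limit read from the data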
Hits are given with their value; . = inactive; ? = inconclusive; / = no result given.

SMILES	Hep lipid drop	697 NFkB inh	hiPSC survival	Gli-Sufu antag	TAG inh	Jurkat NFkB inh	Jurkat NFkB conf
CC(NCc1ccc(-c2ccccc2)cc1)C(O)c1ccccc1 (stereo unspecified)	.	.	.	.	.	55	.
CCOc1ccc(CN2CCNC(=O)C2CC(=O)NCCN2CCOC2=O)cc1 (stereo unspecified)	.	.	.	.	.	.	/
CCOc1ccc(OCc2cccc(C(=O)N3CCOCC3)c2)cc1	.	.	.	.	/	53	.
Cc1cc(C)nc(/N=C(\N)Nc2cccc(OCc3ccccc3)c2)n1	.	.	.	.	.	70	.
CCOC(=O)c1ccccc1NS(=O)(=O)c1ccc(OCC)cc1	.	.	.	.	/	62	.
CCc1ccc2oc(-c3ccc(OC)cc3)cc(=Nc3c(C)n(C)n(-c4ccccc4)c3=O)c2c1	.	.	.	.	.	.	.
COc1ccc(CCNc2cc(N3CCN(C(=O)c4ccccc4F)CC3)ccc2[N+](=O)[O-])cc1OC	/	.	.	.	/	58	67
CCCC(=NCCc1c(C)[nH]c2ccccc12)C1=C(O)CC(c2ccccc2)CC1=O (stereo unspecified)	?	.	.	.	/	54	.
CC1CC(C)CN(S(=O)(=O)c2ccc(NC(=O)c3ccc(=O)[nH]c3)cc2)C1 (stereo unspecified)	/	.	.	.	.	54	49
CC(=O)/C(=C/N(C)C)C(=O)Nc1ccc(Cl)cc1Cl	.	.	.	.	.	.	/
COc1ccc(C2CC(c3ccccc3)=NN2S(=O)(=O)c2ccccc2)c(OC)c1 (stereo unspecified)	.	.	.	.	/	.	/
Cc1ccc(-n2c(C)cc(/C=c3/sc4nc5ccccc5n4c3=O)c2C)cc1	.	.	/	.	/	56	.
Cc1ccc(S(=O)(=O)Nc2ccccc2-c2ccccc2NS(=O)(=O)c2ccc(C)cc2)cc1	/	.	.	.	.	.	/
COc1ccc(C(=O)Nc2ccc3[nH]c(-c4cccc(OC)c4)cc(=O)c3c2)cc1	.	.	.	.	/	85	49
COc1ccccc1CNc1ncc(-c2ccc(F)cc2)n1C	.	.	.	.	/	.	/
COc1cc(NS(=O)(=O)c2ccc(C)cc2)c2ncccc2c1	.	.	.	88	.	100	62
C=CC[n+]1c(/C=C2\C=Cc3cc(C)ccc3N2CC)ccc2ccccc21	.	.	.	90	.	78	.
Cc1ccc(NC(=O)c2ccc(C)cc2)cc1	/	.	.	.	.	.	.
CCN(CC)c1ccc(/C=N/NC(=O)c2ccc3nc[nH]c3c2)c(O)c1	/	.	.	.	.	55	.
Cc1c(C)c(C)c(C(=O)C2CCN(c3ccc([N+](=O)[O-])cn3)CC2)c(C)c1C	.	.	.	.	.	73	.
Cc1cccc(NC(=O)CSc2nnc([C@@H](N)Cc3ccccc3)o2)c1C	/	.	.	.	.	.	/
Cc1nc(Nc2nc3c(c(=O)[nH]2)CCC3)nc2ccccc12	/	.	.	.	.	85	57
COC(=O)c1ccc(C)c(NC(=O)CN(c2ccccc2)S(=O)(=O)N(C)C)c1	.	.	.	.	.	.	/
Cc1cccc(NS(=O)(=O)c2ccc(NS(=O)(=O)c3cccs3)cc2)c1	.	.	.	/	/	.	/
COc1ccc(-c2cn3cc(C)ccc3n2)cc1Br	.	.	.	.	/	.	.
SMILES	Hep lipid drop	697 NFkB inh	hiPSC survival	Gli-Sufu antag	TAG inh	Jurkat NFkB inh	Jurkat NFkB conf
O=C(c1cc2cc3ccc(Cl)cc3nc2o1)N1CCCCCC1	.	.	.	.	/	.	.
CCSc1nnc(NC(=O)CSc2nc(CC)nc3c2c(=O)n(C)c(=O)n3C)s1	.	.	.	.	.	.	/
COc1ccc(C(=O)Nc2nc3cc4c(cc3s2)OCO4)c(OC)c1	.	.	.	.	.	.	.
CN1CCN(NC(=O)c2cn(-c3ccccc3)nc2-c2ccc(OC(F)F)cc2)CC1	.	.	.	.	.	.	/
CCC(C)(C)NC(=O)C(c1ccc(C)cc1)N(CCN1CCOCC1)C(=O)CNC(=O)c1cccs1 (stereo unspecified)	.	.	.	.	.	.	/
CC(C)(C)c1ccc(C(=O)Nc2ccc(Cl)cc2)cc1	.	.	.	.	/	.	.
Cc1ccc(N2C(=O)c3cccc4c(N)ccc(c34)C2=O)c2cccnc12	.	.	.	.	.	75	.
Cn1ncc2c(O/N=C(\N)c3ccc(C(F)(F)F)cc3)ncnc21	.	.	.	.	86	78	.
COc1cccc(N2CCN(c3ccc([N+](=O)[O-])cn3)CC2)c1	.	.	.	.	/	64	.
N#C/C(=N\Nc1ccc(Cl)cc1)C(=N)N1CCCCCC1	.	.	.	.	.	.	.
CCOc1ccc(N2Cc3ccccc3C2)cc1	/	.	.	.	/	.	/
CSc1ccc(S(=O)(=O)NCC(=O)OCC(=O)N(Cc2ccccc2)C(C)C)cc1[N+](=O)[O-]	/	.	.	.	.	.	/
Cc1nc(-c2ccc(NC(=O)c3ccccc3)cc2)cs1	.	.	.	.	.	.	.
Cc1nn(C2CC(O)C(O)C(CO)O2)c(=O)[nH]c1=O (stereo unspecified)	/	/	.	.	.	/	/
CC1(C(=O)NS(=O)(=O)c2cccc(Cl)c2)CCN1C(=O)CC1CC1 (stereo unspecified)	/	/	.	/	.	/	/
Cc1cc2nnc(SCC(=O)NCc3ccco3)n2c2ccccc12	/	.	.	.	.	58	.
CC(C)(C)c1nnc(SCC(=O)Nc2ccc(N3CCCCC3)cc2)n1N	/	.	.	.	.	.	/
COc1ccc2[nH]c(=O)c(CN(Cc3cccs3)S(=O)(=O)c3c(C)ccc4nsnc34)cc2c1	.	.	.	.	.	57	.
COc1cccc(C(=O)Cn2c(NCCO)nc3ccccc32)c1	.	.	.	.	/	.	/
O=C(C[C@@H]1C/C=C\C[C@H](NC(=O)OCC2c3ccccc3-c3ccccc32)C(=O)OC[C@@H]2CCCN2C1=O)N[C@@H](CO)Cc1ccccc1	/	.	.	.	.	.	/
Cc1ccsc1C(=O)Nc1nc2ccccc2[nH]1	.	.	.	.	.	.	.
CC(=O)Nc1ccc(-c2cc3ccccc3o2)cc1	/	.	.	.	.	.	.
CC(C)c1ccc2nc(NC(=O)C3CC3)sc2c1	.	.	.	.	.	.	.
COc1ccccc1-c1nc(-c2ccc(Br)cc2)no1	/	.	.	.	/	.	/
CC(=O)C1C=CC(C)(C(=O)O)C2C=C(C)C(=O)C(C)(O)C12 (stereo unspecified)	/	/	.	.	.	/	/
SMILES	Hep lipid drop	697 NFkB inh	hiPSC survival	Gli-Sufu antag	TAG inh	Jurkat NFkB inh	Jurkat NFkB conf
COc1cc(C(=O)NNC(=O)c2cc(C)[nH]n2)cc(OC)c1OC	.	.	.	.	.	.	/
COc1ccc(CCNc2cc(N3CCN(C(=O)c4ccc(C)cc4)CC3)ccc2[N+](=O)[O-])cc1OC	.	.	/	/	/	75	67
COc1cc(CNCc2cc(OC)c(OC)c(OC)c2)cc(OC)c1	.	.	.	.	.	.	/
Nc1ccc(-c2nc3cc([N+](=O)[O-])ccc3o2)cc1	.	.	.	.	.	.	.
CCCCNC(=O)COc1ccccc1[N+](=O)[O-]	.	.	.	.	/	.	/
COc1cc(/C=N/O)ccc1OCc1ccc(Cl)cc1	.	.	/	/	/	.	.
O=S(=O)(c1ccc(F)cc1)c1snnc1-c1ccccc1	.	/	.	.	.	/	/
